procasp7 counter – activates human procaspase-7, counter-screen for procaspase-3 activators; recombinant procaspase-7, Ac-DEVD-pNA absorbance 405 nm; D23A/D198A/D206A triple mutant, cannot self-cleave; scale: DMSO 0, 5 µM enzyme 100; activation, % at 8.5 µM; 0.093% of 330,000 active; AID 463210; P55210;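 active = percent activation above the screen-wide mean plus 3 SD, cut at about 25% in these data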
Target sequence (P55210 whole entry D23A/D198A/D206A): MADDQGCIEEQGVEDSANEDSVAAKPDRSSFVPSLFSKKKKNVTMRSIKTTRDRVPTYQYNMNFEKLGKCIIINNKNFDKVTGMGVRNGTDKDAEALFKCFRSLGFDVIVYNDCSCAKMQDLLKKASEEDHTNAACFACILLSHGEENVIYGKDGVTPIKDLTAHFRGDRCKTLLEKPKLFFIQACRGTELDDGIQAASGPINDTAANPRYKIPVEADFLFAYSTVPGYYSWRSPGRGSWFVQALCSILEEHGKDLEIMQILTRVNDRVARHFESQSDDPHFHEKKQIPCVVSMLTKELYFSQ
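Assay system: Uncleavable procaspase-7 mutant enzyme | Input: 2 µM procaspase-7 mutant as dispensed | Timing: 1 h compound preincubation, 2 h substrate cleavage, 25 °C | Repeats: One well per compound | Control set: DMSO wells as 0%, DMSO with 5 µM added PC-7 as 100% | Technique: Epi-absorbance of released pNA at 405 nm, two timepoints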
proCasp3 act – activators of human procaspase-3 | P42574 | recombinant procaspase-3 D3A, Ac-DEVD-pNA absorbance 405 nm | activation, % at 8.5 µM | 0.11% of 330,000 active;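 active = activation above the mean of all tested compounds plus 3 SD, cut at about 21% in these data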;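 also: 0% = DMSO alone and 100% = DMSO wells spiked with extra 5 µM PC-3 D3A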
Target sequence (P42574 whole entry D9A/D28A/D175A): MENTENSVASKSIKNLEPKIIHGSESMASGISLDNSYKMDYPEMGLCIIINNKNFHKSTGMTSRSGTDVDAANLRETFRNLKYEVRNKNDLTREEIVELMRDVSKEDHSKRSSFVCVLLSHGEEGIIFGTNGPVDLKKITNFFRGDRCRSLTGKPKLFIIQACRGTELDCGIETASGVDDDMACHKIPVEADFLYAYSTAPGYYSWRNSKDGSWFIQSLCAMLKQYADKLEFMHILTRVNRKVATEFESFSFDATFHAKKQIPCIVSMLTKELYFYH
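Compound: 8.5 µM single point, 0.8% DMSO / Material: Autoprocessing-dead procaspase-3 D3A mutant enzyme / Timing: 1 h preincubation plus 2 h reaction at 25 °C / Medium: Zinc-free HEPES/NaCl buffer with 0.01% Triton X-100 at pH 7.4 / Technique: 405 nm absorbance of p-nitroaniline, reads at 0 and 120 min / Repeats: one well per compound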
PLC-beta3 inh – inhibitors of human phospholipase C beta3 | Q01970 | Purified PLC-beta3, fluorogenic substrate, fluorescence | inhibition, % at 12.2 µM | 0.18% of 370,000 active | AID 720704; in the data active = inhibition above about 11%;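 also: 0% = median of compound wells on plate and 100% = full blocker control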
HGIII-sPLA2 inh – Inhibits HGIII-sPLA2 liposome hydrolysis, primary screen. QFRET BODIPY PC-A2 liposome hydrolysis, fluorescence. 0.56% of 370,000 active. inhibition, % at 12.2 µM. Q9NZ20;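 active = inhibition above mean plus 3 SD of compounds lying within the high and low control bounds, cut at about 19% in these data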;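 also: 0% = median of test compound wells and 100% = no enzyme DMSO wells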
PLCg1 inh – blocks human PLC-gamma1 enzyme activity. AID 720700. inhibition, % at 12.2 µM. 0.84% of 370,000 active. P19174. purified PLC-gamma1, fluorogenic substrate, fluorescence; in the data active = inhibition above about 9.5%
sPLA2 confirm – human GIII-sPLA2 inhibition, confirmation. shares compounds with HGIII-sPLA2 inh. recombinant hGIII-sPLA2, BODIPY PC-A2 QFRET fluorescence. inhibition, % at 12.2 µM. 34% of 2,000 active;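 active = mean inhibition across triplicates above the hit cutoff set in the earlier primary screen, cut at about 19% in these data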;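 also: 0% = enzyme with DMSO and 100% = DMSO wells lacking enzyme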
535nm interf – optically interferes with 535nm fluorescence in sPLA2 counter-screen. shares compounds with HGIII-sPLA2 inh. BODIPY FL product fluorescence interference, QFRET. inhibition, % at 12.2 µM. 8.5% of 2,000 active;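 active = average inhibition above the solvent-only control mean plus 3 SD, cut at about 6% in these data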;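 also: 0% = DMSO with substrate plus product and 100% = DMSO with substrate alone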
535nm interf DR – counter-screen for HGIII-sPLA2 inhibitors: 535nm fluorescence interference, dose response; shares compounds with HGIII-sPLA2 inh; BODIPY FL product fluorescence interference, cell-free; 240 tested, under 10 active; IC50, µM;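 active = IC50 at or below 10 µM; inactive = IC50 above 10 µM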
* = called active by the depositor; i = inactive; . = not tested or not shown. This is a sample that favours compounds with a hit; in the whole collection about 1.6% have one here.

SMILES	procasp7 counter	proCasp3 act	PLC-beta3 inh	HGIII-sPLA2 inh	PLCg1 inh	sPLA2 confirm	535nm interf	others
CCOC(=O)C1CCN(C(=O)c2cccc(C(=O)N3CCC(C(=O)OCC)CC3)c2)CC1	-1	2	3	2	2	.	.
O=C(O)C(Cc1ccccc1)N1C(=O)C=CC1=O (stereo unspecified)	.	.	2	-1	3	.	.
CCN(CCNC(=O)[C@H]1C=C(OC)C(=O)C[C@H](c2ccccc2)[C@H]1C)C(C)=O	.	.	-2	3	-3	.	.
O=C(COC(=O)Cc1n[nH]c(=O)c2ccccc12)NNC(=O)c1ccc(Cl)cc1	0	1	-6	-13	-4	.	.
CCCNC(=O)CN(c1cccc(F)c1)S(C)(=O)=O	-7	2	-2	20*	6	-4	2
CCCC(=O)NC(c1ccccc1)c1ccc2cccnc2c1O (stereo unspecified)	5	-3	-38	29*	-16	17	-11
O=C(NNc1nc2ccccc2s1)c1ccc(F)cc1	-2	-5	2	9	0	.	.
Cc1ccc(NC(=O)NNC(=O)COc2ccc3ccccc3c2)cc1	13	11	-8	-10	0	.	.
CC(=O)c1cccc(NS(=O)(=O)c2c(C)n[nH]c2C)c1	1	3	0	1	3	.	.
Cc1ccc(-n2c(-c3ccccc3)c[nH]c2=S)cc1	-30	-10	1	20*	1	27*	2
C=CCn1c(=NC(=O)c2ccc(S(=O)(=O)N3CCCc4ccccc43)cc2)sc2cc(S(N)(=O)=O)ccc21	0	14	-50	-7	-40	.	.
O=C(NN1CCCCC1)NN1CCCCC1	.	.	-2	4	-1	.	.
CCCCCn1c(-c2ccco2)nc2nc3ccccc3nc21	7	5	-142	-3	-119	.	.
N=c1c(-c2nc3ccccc3[nH]2)cc(C(=O)c2cccs2)nn1-c1ccccc1	-4	10	.	.	.	.	.
COc1ccc(NC2CS(=O)(=O)CC2NCc2ccccc2)cc1 (stereo unspecified)	2	7	5	21*	3	5	-5
CCCCN1C(=O)Cc2c1nc(N)c1c(N)nc(N(CCC)CCC)c(C#N)c21	-25	-22	-228	28*	-166	11	-8
CCOC(=O)CCNC(=O)N1CCCC(CCC(=O)N(C)CCc2ccccn2)C1 (stereo unspecified)	3	5	0	24*	5	0	-10
CCOC(=O)c1c(NC(=S)NNS(=O)(=O)c2ccc(Br)cc2)sc2c1CCCCC2	-3	-2	-5	-1	1	.	.
CC(OC(=O)c1ccc(-n2cnnn2)cc1)C(=O)N(C)c1ccccc1 (stereo unspecified)	.	.	1	-4	-2	.	.
CCCCCC[N+](C)(C)CC/C=C1/c2ccccc2Sc2ccc(Cl)cc21	-3	-6	-5	19*	2	1	-59
O=C(NNC(=S)NC(=O)c1ccccc1[N+](=O)[O-])c1ccccc1O	-7	1	0	32*	3	14	-2
C(=N\Nc1nc2ccccc2[nH]1)/c1cccc2cccnc12	3	-7	-189	37*	-96	19	2
COc1ccc(-c2csc(NC(=S)NC(=O)c3ccco3)n2)cc1	-4	9	-1	2	-1	.	.
CN(C(=O)Nc1ccc(Cl)cc1Cl)[C@H]1c2cc(Br)ccc2OC[C@H]1CO	-14	1	9	-11	8	.	.
Cc1ccccc1/C=N/n1c(-c2ccccn2)n[nH]c1=S	-3	-6	-7	4	-1	.	.
SMILES	procasp7 counter	proCasp3 act	PLC-beta3 inh	HGIII-sPLA2 inh	PLCg1 inh	sPLA2 confirm	535nm interf	others
CN(C)S(=O)(=O)c1ccc(Cl)c(C(=O)NCCNC(=O)c2cc(S(=O)(=O)N(C)C)ccc2Cl)c1	-2	-9	-2	21*	-1	-2	-12
CCCCn1c(N)c(N(CCOC)C(=O)c2ccc(F)c(S(=O)(=O)N3CCOCC3)c2)c(=O)[nH]c1=O	0	5	-3	20*	2	7	-5
Cc1cc(C(=O)O[C@H]2CCC[C@]3(C(=O)N(Cc4ccccc4)c4ccccc43)[C@H]2NC(=O)CCc2ccccc2)no1	.	.	0	-2	0	.	.
Cc1cccc(N2C(=O)CCC2=O)n1	11	1	1	20*	1	5	-5
CCc1nc(SCC(=O)NNC(=O)C(C)C)c2ccccc2n1	0	5	1	6	2	.	.
COc1ccc(OC)c(N(CC(=O)Nc2cccnc2)S(=O)(=O)c2ccccc2)c1	8	0	4	2	7	.	.
Cc1cnc(CN(C)C(=O)C2CCC(=O)N(CCc3ccccc3)C2)[nH]1 (stereo unspecified)	-1	1	-2	-3	4	.	.
Cc1ccc(COc2coc(CN3CCN(C(=O)c4ccco4)CC3)cc2=O)cc1	3	3	-3	13	1	.	.
O=c1cc(CO)[nH]nc1CO	.	.	1	8	5	.	.
COc1ccc(-n2c(-c3ccc(Cl)cc3)c[nH]c2=S)cc1	-5	-3	-4	22*	1	29*	2
CN(C)c1ccc(C=c2c3ccccc3n3c2cc(-c2ccccc2)[n+]3C)cc1	.	.	-96	31*	-77	56*	-26	535nm interf DR=>122
CC(C)N=C1NN=C(c2cccs2)C(CC(=O)O)S1 (stereo unspecified)	-23	-19	-21	20*	-5	1	-5
CCN(CC)CCN(C(=O)c1ccc(CN2CCCCC2)o1)C(C(=O)NC1CCCCC1)c1ccc(F)cc1 (stereo unspecified)	-1	-7	1	2	0	.	.
C=CC[C@@H](Cc1ccc(F)cc1)C(=O)OC[C@H]1CCCN1C(=O)[C@@H](CC=C)CC(=O)N(CCO)Cc1ccccc1	8	5	1	-13	4	.	.
CN(C)c1ccc(C=c2c3ccccc3n3c2c2c([n+]3C)CCCC2)cc1	.	.	-23	39*	-16	49*	-24	535nm interf DR=>122
O=c1[nH]c2ccccc2n2c(C(F)(F)F)nnc12	4	-7	-41	20*	-21	3	-8
Cc1nn(C)c(C(=O)NNC(=S)NC2CCCCC2)c1Br	-4	5	1	23*	-1	22*	-3
CCOc1ccccc1NC(=S)N1CCN(c2ccccc2)CC1	-5	-5	-3	24*	-4	26*	-4
C=CCN1C(=O)/C(=C\c2ccco2)C(C(=O)OC)=C1C	-9	1	-7	21*	-3	7	-8
Cc1cccc(NC(=O)NNC(=O)c2ccc3ccccc3c2O)c1	.	.	-75	29*	-48	30*	2	535nm interf DR=>122
